Activity data for four compounds are collected here from ChEMBL document CHEMBL4825685, “Structure activity relationship (SAR) study identifies a quinoxaline urea analog that modulates IKKβ phosphorylation for pancreatic cancer therapy” (Eur J Med Chem, 2021).

Assay [1] concerns MIA PaCa-2. Briefly: Induction of apoptosis in human MIA PaCa-2 cells assessed as increase in caspase 3/7 activation at 10 uM incubated for 24 hrs by Caspase-Glo assay. The assay is classed as functional, cell-based. The method in brief: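 MiaPaCa2 cells (2.5 × 10⁴/well) attached overnight, then treated 24 h at 0.1% final DMSO. alamarBlue added at 21 h for 3 h and fluorescence read at 560/590. Caspase-Glo luminescence read 2 h later. Luminescence ×100/fluorescence normalized to DMSO average, n = 3.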

The subject of assay [2] is MIA PaCa-2. Kind of assay: Antitumor activity against human MIA PaCa-2 cells xenografted in Foxn1nu athymic nude mouse assessed as reduction in tumor weight at 15 mg/kg, ip administered every 3 days for 4 weeks […]. The format is functional. Details: scale not given: the % may be the effect or the level left. The procedure, abridged: (§1)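 MiaPaCa2 cells (2.5 × 10⁶, mixed 2:1 with Matrigel) implanted subcutaneously in left flank; randomised 20 days later (n = 6/group). Gemcitabine 15 mg/kg i.p. every 72 h against vehicle (100 µl daily orally). Tumour volume measured every 3 days by caliper as 1/2 × length × width² (mm³); mice sacrificed after 27th treatment day and tumours weighed; unpaired Student's t-test.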

Assay [3] concerns MIA PaCa-2. Kind of assay: Antitumor activity against human MIA PaCa-2 cells xenografted in Foxn1nu athymic nude mouse assessed as reduction in tumor volume at 15 mg/kg, ip administered every 3 days for 4 weeks by digital caliper method relative to control. The assay is classed as functional. Also on record: scale not given: the % may be the effect or the level left. The procedure, abridged: as §1

Calls of active or inactive are those of the source. The calls are words filed in the database; no cut-off is given here.

For the compound `Cn1cc(-c2cnc3ccc(NC(=O)Nc4ccc(F)c(Cl)c4)cc3n2)cn1`, the outcome in assay [1] was inactive. In the case of `Cn1cc(-c2cnc3ccc(NC(=O)Nc4ccc(F)c(OC(F)(F)F)c4)cc3n2)cn1`, the outcome in assay [1] was inactive.

For the compound `Cn1cc(-c2cnc3ccc(NC(=O)Nc4cccc(C(F)(F)F)c4)cc3n2)cn1`, in assay [1], the result was inactive. In the case of `Nc1ccn([C@@H]2O[C@H](CO)[C@@H](O)C2(F)F)c(=O)n1` [GEMCITABINE], the Activity in assay [2] and in assay [3] was 45% throughout.
